ChEMBL document CHEMBL1781884, “Design, synthesis, and structure-activity relationship of tropane muscarinic acetylcholine receptor antagonists” (J Med Chem, 2009)

How the values were obtained:
[1] = molecular target: T1, Muscarinic acetylcholine receptor M3 (Homo sapiens, UniProt P20309); assay: Antagonist activity against human M3 receptor expressed in CHO cells assessed as inhibition of acetylcholine-induced calcium mobilization by FLIPR; assay type: functional, cell-based; settings: for Kb: read-out: pA2 (converted)
Mus musculus [2] = assay: Inhibition of methacholine-induced bronchoconstriction in dosed BALB/c mouse assessed as respiratory values at 5 ug, intranasal at 24 hrs; assay type: functional
Mus musculus [3] = assay: Inhibition of methacholine-induced bronchoconstriction in dosed BALB/c mouse assessed as respiratory values at 50 ug, intranasal at 24 hrs; assay type: functional
[4] = (§1) Oral bioavailability in rat at 5.8 mg/kg; assay type: ADME, organism-based; settings: in vivo
Outline: (§2)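 Rat oral dosing at 5.8 mg/kg; percent bioavailability determined from plasma levels, individual animal values listed because of variability.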

Mus musculus [5] = assay: Bronchorelaxant activity in intranasally dosed BALB/c mouse bronchus assessed as inhibition of methacholine-induced contraction; assay type: functional
[6] = molecular target: T1, Muscarinic acetylcholine receptor M3; assay: Antagonist activity at human muscarinic M3 receptor in human bronchus assessed as reversal time for 50% of carbachol-induced contraction to return to maximum relaxation at 10 nM; assay type: functional
Outline: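 Human bronchial strips from primary, secondary or tertiary airways (autopsy) in organ baths on force-displacement transducers; preincubated 2 h with antagonist at 10 nM, then contracted with increasing carbachol. Antagonist then washed out, tissue superfused with carbachol-containing buffer and tension recovery followed over time; value is minutes to 50% reversal of antagonist blockade (Off t50).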

[7] = molecular target: T1, Muscarinic acetylcholine receptor M3; assay: Displacement of [3H]N-methyl Scopolamine from human muscarinic M3 receptor expressed in CHO cells by scintillation proximity assay; assay type: cell-based
Outline: (§3)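 Scintillation proximity binding on membranes from CHO cells expressing human M1, M2 or M3 receptor, competing against 0.5 nM [3H]-N-methylscopolamine; Ki reported, mean of two or more independent assays.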

[8] = molecular target: T2, Muscarinic acetylcholine receptor M1 (Homo sapiens, UniProt P11229); assay: Displacement of [3H]N-methyl Scopolamine from human muscarinic M1 receptor expressed in CHO cells by scintillation proximity assay; assay type: cell-based; outline: as §3
T2 sequence (P11229 whole entry): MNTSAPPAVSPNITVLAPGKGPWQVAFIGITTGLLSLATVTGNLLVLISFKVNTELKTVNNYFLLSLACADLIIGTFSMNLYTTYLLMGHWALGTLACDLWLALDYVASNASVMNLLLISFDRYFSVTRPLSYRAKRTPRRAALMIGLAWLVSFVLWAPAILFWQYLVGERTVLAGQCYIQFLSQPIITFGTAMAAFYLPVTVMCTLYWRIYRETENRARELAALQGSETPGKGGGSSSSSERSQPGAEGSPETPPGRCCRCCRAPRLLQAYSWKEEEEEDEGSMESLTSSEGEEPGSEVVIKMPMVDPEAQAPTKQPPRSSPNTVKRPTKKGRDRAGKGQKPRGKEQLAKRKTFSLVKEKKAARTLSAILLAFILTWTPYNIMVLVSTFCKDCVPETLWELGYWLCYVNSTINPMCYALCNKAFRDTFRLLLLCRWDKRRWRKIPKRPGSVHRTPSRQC

[9] = molecular target: T3, Muscarinic acetylcholine receptor M2 (Homo sapiens, UniProt P08172); assay: Displacement of [3H]N-methyl Scopolamine from human muscarinic M2 receptor expressed in CHO cells by scintillation proximity assay; assay type: cell-based; outline: as §3
T3 sequence (P08172 whole entry): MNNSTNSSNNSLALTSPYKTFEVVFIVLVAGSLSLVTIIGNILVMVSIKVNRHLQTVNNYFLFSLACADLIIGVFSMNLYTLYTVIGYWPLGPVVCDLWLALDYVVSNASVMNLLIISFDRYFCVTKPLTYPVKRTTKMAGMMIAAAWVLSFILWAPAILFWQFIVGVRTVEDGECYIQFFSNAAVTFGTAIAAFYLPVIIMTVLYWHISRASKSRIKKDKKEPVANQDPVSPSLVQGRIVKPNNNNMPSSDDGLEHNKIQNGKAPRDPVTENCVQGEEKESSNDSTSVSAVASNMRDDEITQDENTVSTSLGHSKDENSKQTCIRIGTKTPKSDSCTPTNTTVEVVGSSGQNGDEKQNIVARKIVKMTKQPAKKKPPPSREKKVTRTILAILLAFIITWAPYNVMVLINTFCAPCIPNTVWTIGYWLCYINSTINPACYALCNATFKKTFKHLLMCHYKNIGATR

Mus musculus [10] = organism: Mus musculus; assay: Bronchorelaxant activity in methacholine-induced BALB/c mouse bronchus contraction model assessed as time to 50% loss of maximum protection at 5 ug, intranasally; assay type: functional
Outline: (§4)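 Balb/C mice (n = 4 per group) dosed intranasally (50 μL, 10% DMSO vehicle); challenged 0.25-48 h later with 30 mg/mL methacholine aerosol for 2 min; Penh recorded over next 5 min, as ratio of post-drug to pre-drug Penh; duration taken as time to 50% loss of maximum protection.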

[11] = molecular target: T1, Muscarinic acetylcholine receptor M3; assay: Antagonist activity at human muscarinic M3 receptor in human bronchus assessed as potency against carbachol-induced contraction; assay type: functional; settings: read-out: pA2 (converted)
Outline: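 Human bronchial strips (primary, secondary or tertiary airways, obtained at autopsy) mounted in organ baths on force-displacement transducers; preincubated 2 h with antagonist, then given increasing carbachol concentrations; potency expressed as pA2.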

[12] = Systemic plasma clearance in rat at 2.8 mg/kg, iv; assay type: ADME, organism-based; design: dose 2.8 mg/kg, route intravenous
Rattus norvegicus = assay: as §1; assay type: ADME, organism-based; settings: in vivo, BLD = below limit of detection; outline: as §2
[13] = Systemic plasma clearance in rat at 2.5 mg/kg, iv; assay type: ADME, organism-based; design: dose 2.5 mg/kg, route intravenous
Mus musculus [14] = organism: Mus musculus; assay: Bronchorelaxant activity in methacholine-induced BALB/c mouse bronchus contraction model assessed as time to 50% loss of maximum protection at 0.5 ug, intranasally; assay type: functional; outline: as §4

Compound	IC50 [1] [nM]	Kb [1] [nM]	other results
Cc1ccccc1C(O)(C[C@H]1C[C@H]2CC[C@@H](C1)[N+]2(C)C)c1ccccc1C.[Br-]	10	5.01	inhibition (INH) (Mus musculus [2]): 34%
C[N+]1(C)[C@@H]2CC[C@H]1C[C@@H](CC(O)(c1cc(F)cc(F)c1)c1cc(F)cc(F)c1)C2	112		
C[N+]1(C)[C@@H]2CC[C@H]1C[C@@H](C=C(c1ccccc1)c1ccccc1)C2.[Br-]	< 10	5.01	inhibition (INH) (Mus musculus [3]): 76%
C[N+]1(C)[C@@H]2CC[C@H]1C[C@@H](CC(O)(c1ccc(Cl)cc1)c1ccc(Cl)cc1)C2	74		
C[N+]1(C)[C@@H]2CC[C@H]1C[C@@H](C=C(c1cccs1)c1cccs1)C2.[Br-]	< 10	0.1	bioavailability [4]: 2.4%; ED50 (Mus musculus [5]): 0.2 µg; TIME [6]: 0.983 h; Ki [7]: 0.45 nM; Ki [8]: 0.38 nM; Ki [9]: 0.73 nM; inhibition (INH) (Mus musculus [2]): 72%; Time (Mus musculus [10]): 24 h; Kb [11]: 1 nM; clearance [12]: 85 mL/min/kg
Cc1ccc(F)cc1C(O)(C[C@H]1C[C@H]2CC[C@@H](C1)[N+]2(C)C)c1cc(F)ccc1C	37		
C[N+]1(C)[C@@H]2CC[C@H]1C[C@@H](CC(O)(c1cccc(F)c1)c1cccc(F)c1)C2	11	10	
CN1[C@@H]2CC[C@H]1C[C@@H](CC(C(N)=O)(c1ccccc1)c1ccccc1)C2	< 10	0.1	inhibition (INH) (Mus musculus [2]): >10%
CCC(O)(C[C@H]1C[C@H]2CC[C@@H](C1)N2C)c1ccccc1 (some centres not stated)	135		
C[N+]1(C)[C@@H]2CC[C@H]1C[C@@H](CC(O)(c1cccs1)c1cccs1)C2.[Br-]	< 10	2.51	inhibition (INH) (Mus musculus [2]): 19%
Cc1ccccc1C(O)(C[C@H]1C[C@H]2CCC[C@@H](C1)[N+]2(C)C)c1ccccc1C	23		
CN1[C@@H]2CC[C@H]1C[C@@H](CC(O)(c1cccs1)c1cccs1)C2	< 10	2.51	inhibition (INH) (Mus musculus [3]): >10%
Cc1ccccc1C(=C[C@H]1C[C@H]2CC[C@@H](C1)[N+]2(C)C)c1ccccc1C.[Br-]	< 10	0.1	inhibition (INH) (Mus musculus [2]): 91%
CN1[C@@H]2CC[C@H]1C[C@@H](CC(O)(c1ccccc1)c1ccccc1)C2	973		inhibition (INH) (Mus musculus [3]): >10%
C[N+]1(C)[C@@H]2CC[C@H]1C[C@@H](CC(O)(c1ccccc1)c1ccccc1)C2.[Br-]			inhibition (INH) (Mus musculus [3]): 62%
C[N+]1(C)[C@@H]2CC[C@H]1C[C@@H](CC(C#N)(c1ccccc1)c1ccccc1)C2.[Br-]			F (Rattus norvegicus): BLD; ED50 (Mus musculus [5]): 0.01 µg; TIME [6]: 1.42 h; Ki [7]: 0.06 nM; Ki [9]: 0.17 nM; clearance [13]: 74 mL/min/kg; Time (Mus musculus [14]): >24 h; Kb [11]: 0.1 nM

Compound	IC50 [1] [nM]	Kb [1] [nM]	other results
Cc1cc(C(O)(C[C@H]2C[C@H]3CC[C@@H](C2)[N+]3(C)C)c2csc(C)c2)cs1	65		
C[N+]1(C)[C@@H]2CCC[C@H]1C[C@H](CC(O)(c1ccccc1)c1ccccc1)C2.[Br-]	< 10	1.58	inhibition (INH) (Mus musculus [2]): 34%
COc1ccccc1C(O)(C[C@H]1C[C@H]2CC[C@@H](C1)[N+]2(C)C)c1ccccc1OC	> 10000		
C[N+]1(C)[C@@H]2CCC[C@H]1C[C@@H](CC(O)(c1cccs1)c1cccs1)C2.[I-]	< 10	2	inhibition (INH) (Mus musculus [2]): 44%
CN1[C@@H]2CC[C@H]1C[C@@H](CCC(O)(c1ccccc1)c1ccccc1)C2	134		
C[N+]1(C)[C@@H]2CC[C@H]1C[C@@H](CC(CO)(c1ccccc1)c1ccccc1)C2		3.98	
C[N+]1(C)[C@@H]2CC[C@H]1C[C@@H](CC(C(N)=O)(c1ccccc1)c1ccccc1)C2.[I-]	< 10	0.126	inhibition (INH) (Mus musculus [2]): 90%
C[N+]1(C)[C@@H]2CC[C@H]1C[C@@H](CC(O)(c1ccc(F)c(F)c1)c1ccc(F)c(F)c1)C2	290		
Cc1c(F)cccc1C(O)(C[C@H]1C[C@H]2CC[C@@H](C1)[N+]2(C)C)c1cccc(F)c1C	65		
COc1ccc(C(O)(C[C@H]2C[C@H]3CC[C@@H](C2)[N+]3(C)C)c2ccc(OC)cc2)cc1	> 10000		
CN1[C@@H]2CC[C@H]1C[C@@H](CC(O)(c1ccccc1)c1ccccn1)C2 (some centres not stated)	19		
C[N+]1(C)[C@@H]2CC[C@H]1C[C@@H](CC(O)(c1cccc(Cl)c1)c1cccc(Cl)c1)C2	25		
C[N+]1(C)[C@@H]2CCC[C@H]1C[C@H](C=C(c1cccs1)c1cccs1)C2.[Br-]	< 10	1	inhibition (INH) (Mus musculus [2]): 49%
C[N+]1(C)[C@@H]2CC[C@H]1C[C@@H](CC(O)(c1ccsc1)c1ccsc1)C2	17		
CN1[C@@H]2CC[C@H]1C[C@@H](CC(C#N)(c1ccccc1)c1ccccc1)C2		0.316	
CN1[C@@H]2CC[C@H]1C[C@@H](C(O)(c1ccccc1)c1ccccc1)C2	1500		
